Source: ChEMBL document CHEMBL1177716, “Kinesin spindle protein (KSP) inhibitors with 2,3-fused indole scaffolds” (J Med Chem, 2010)
Calls of active or inactive are those of the source. The rule behind the calls is not given here.

Experiments:
HeLa = experiment: Cytotoxicity against human HeLa cells after 48 hrs […]; assay type: functional, cell-based; conditions: Homo sapiens, HeLa, 48 h
[1] = target: T1, Kinesin-like protein KIF11 (Homo sapiens, UniProt P52732); experiment: Inhibition of human C-terminally His6-tagged microtubule-activated KSP motor domain ATPase activity after 30 mins by luciferase-derived luminescence assay
T1 sequence (P52732 whole entry): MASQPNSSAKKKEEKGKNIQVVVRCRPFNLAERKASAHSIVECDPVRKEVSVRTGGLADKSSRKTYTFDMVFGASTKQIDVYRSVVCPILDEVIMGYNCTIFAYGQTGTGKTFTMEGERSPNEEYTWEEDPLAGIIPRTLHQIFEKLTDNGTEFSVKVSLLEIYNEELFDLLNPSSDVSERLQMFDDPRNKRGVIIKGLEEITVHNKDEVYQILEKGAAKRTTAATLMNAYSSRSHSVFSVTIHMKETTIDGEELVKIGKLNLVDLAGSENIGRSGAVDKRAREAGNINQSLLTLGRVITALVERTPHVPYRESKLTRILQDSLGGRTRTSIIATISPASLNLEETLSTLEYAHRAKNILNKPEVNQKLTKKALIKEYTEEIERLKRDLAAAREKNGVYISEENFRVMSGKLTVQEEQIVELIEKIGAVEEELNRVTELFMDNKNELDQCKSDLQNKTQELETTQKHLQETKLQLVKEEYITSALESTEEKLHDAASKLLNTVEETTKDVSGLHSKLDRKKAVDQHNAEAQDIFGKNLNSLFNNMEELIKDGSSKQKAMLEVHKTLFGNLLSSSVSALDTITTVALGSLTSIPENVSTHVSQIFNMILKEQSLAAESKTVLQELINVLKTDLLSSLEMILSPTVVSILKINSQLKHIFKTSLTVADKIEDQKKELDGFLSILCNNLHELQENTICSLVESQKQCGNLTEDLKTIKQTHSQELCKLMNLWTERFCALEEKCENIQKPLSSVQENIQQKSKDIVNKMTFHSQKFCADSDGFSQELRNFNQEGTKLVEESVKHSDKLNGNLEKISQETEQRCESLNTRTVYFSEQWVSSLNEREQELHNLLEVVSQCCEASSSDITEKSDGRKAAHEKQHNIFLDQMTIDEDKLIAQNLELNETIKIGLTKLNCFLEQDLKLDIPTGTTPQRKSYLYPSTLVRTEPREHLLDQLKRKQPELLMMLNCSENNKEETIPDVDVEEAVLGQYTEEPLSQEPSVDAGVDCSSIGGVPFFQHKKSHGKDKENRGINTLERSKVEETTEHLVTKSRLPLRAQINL

Nucleic Acid = experiment: Induction of supercoiled DNA relaxation after 20 mins by agarose gel electrophoresis analysis; assay type: nucleic-acid assay
Sus scrofa [2] = organism: Sus scrofa; experiment: Inhibition of pig brain topoisomerase 1-mediated supercoiled DNA relaxation after 20 mins by agarose gel electrophoresis analysis
In short: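 Supercoiled DNA was incubated with topo I, with or without test compound. Gel lanes included supercoiled DNA alone, DNA plus enzyme without compound, and DNA plus enzyme with camptothecin as the reference inhibitor.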

[3] = target: T2, Kinesin-like protein KIF22 (Homo sapiens) (UniProt Q14807); experiment: Inhibition of Kid ATPase activity at 20 uM
T2 sequence (whole entry): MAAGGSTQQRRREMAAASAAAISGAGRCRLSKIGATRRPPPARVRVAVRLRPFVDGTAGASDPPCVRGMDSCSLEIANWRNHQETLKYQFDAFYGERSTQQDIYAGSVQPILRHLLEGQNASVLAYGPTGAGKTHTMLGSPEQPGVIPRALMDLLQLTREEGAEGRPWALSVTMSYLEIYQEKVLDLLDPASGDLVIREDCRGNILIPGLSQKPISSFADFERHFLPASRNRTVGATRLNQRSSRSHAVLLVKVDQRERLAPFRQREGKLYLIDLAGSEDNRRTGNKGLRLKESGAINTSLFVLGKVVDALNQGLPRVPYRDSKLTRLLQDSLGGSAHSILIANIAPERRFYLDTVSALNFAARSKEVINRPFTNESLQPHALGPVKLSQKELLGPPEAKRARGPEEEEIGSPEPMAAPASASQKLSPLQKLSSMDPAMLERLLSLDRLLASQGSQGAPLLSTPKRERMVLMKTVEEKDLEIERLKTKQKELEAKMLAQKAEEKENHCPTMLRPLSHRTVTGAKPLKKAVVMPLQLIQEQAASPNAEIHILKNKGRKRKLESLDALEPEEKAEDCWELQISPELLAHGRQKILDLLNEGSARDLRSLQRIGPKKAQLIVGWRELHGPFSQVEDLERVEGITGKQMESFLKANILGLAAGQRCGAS

Sus scrofa [4] = organism: Sus scrofa; experiment: Inhibition of pig brain topoisomerase 2-mediated supercoiled DNA relaxation after 20 mins by agarose gel electrophoresis analysis
In short: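 Supercoiled DNA was incubated with topo II, with or without test compound. Gel lanes included supercoiled DNA alone, DNA plus enzyme without compound, and DNA plus enzyme with AMSA as the reference inhibitor.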

[5] = target: Centromere-associated protein E (Homo sapiens) (UniProt Q02224); experiment: Inhibition of CENP-E ATPase activity at 20 uM
Sequence of Centromere-associated protein E (Homo sapiens) (Q02224 whole entry): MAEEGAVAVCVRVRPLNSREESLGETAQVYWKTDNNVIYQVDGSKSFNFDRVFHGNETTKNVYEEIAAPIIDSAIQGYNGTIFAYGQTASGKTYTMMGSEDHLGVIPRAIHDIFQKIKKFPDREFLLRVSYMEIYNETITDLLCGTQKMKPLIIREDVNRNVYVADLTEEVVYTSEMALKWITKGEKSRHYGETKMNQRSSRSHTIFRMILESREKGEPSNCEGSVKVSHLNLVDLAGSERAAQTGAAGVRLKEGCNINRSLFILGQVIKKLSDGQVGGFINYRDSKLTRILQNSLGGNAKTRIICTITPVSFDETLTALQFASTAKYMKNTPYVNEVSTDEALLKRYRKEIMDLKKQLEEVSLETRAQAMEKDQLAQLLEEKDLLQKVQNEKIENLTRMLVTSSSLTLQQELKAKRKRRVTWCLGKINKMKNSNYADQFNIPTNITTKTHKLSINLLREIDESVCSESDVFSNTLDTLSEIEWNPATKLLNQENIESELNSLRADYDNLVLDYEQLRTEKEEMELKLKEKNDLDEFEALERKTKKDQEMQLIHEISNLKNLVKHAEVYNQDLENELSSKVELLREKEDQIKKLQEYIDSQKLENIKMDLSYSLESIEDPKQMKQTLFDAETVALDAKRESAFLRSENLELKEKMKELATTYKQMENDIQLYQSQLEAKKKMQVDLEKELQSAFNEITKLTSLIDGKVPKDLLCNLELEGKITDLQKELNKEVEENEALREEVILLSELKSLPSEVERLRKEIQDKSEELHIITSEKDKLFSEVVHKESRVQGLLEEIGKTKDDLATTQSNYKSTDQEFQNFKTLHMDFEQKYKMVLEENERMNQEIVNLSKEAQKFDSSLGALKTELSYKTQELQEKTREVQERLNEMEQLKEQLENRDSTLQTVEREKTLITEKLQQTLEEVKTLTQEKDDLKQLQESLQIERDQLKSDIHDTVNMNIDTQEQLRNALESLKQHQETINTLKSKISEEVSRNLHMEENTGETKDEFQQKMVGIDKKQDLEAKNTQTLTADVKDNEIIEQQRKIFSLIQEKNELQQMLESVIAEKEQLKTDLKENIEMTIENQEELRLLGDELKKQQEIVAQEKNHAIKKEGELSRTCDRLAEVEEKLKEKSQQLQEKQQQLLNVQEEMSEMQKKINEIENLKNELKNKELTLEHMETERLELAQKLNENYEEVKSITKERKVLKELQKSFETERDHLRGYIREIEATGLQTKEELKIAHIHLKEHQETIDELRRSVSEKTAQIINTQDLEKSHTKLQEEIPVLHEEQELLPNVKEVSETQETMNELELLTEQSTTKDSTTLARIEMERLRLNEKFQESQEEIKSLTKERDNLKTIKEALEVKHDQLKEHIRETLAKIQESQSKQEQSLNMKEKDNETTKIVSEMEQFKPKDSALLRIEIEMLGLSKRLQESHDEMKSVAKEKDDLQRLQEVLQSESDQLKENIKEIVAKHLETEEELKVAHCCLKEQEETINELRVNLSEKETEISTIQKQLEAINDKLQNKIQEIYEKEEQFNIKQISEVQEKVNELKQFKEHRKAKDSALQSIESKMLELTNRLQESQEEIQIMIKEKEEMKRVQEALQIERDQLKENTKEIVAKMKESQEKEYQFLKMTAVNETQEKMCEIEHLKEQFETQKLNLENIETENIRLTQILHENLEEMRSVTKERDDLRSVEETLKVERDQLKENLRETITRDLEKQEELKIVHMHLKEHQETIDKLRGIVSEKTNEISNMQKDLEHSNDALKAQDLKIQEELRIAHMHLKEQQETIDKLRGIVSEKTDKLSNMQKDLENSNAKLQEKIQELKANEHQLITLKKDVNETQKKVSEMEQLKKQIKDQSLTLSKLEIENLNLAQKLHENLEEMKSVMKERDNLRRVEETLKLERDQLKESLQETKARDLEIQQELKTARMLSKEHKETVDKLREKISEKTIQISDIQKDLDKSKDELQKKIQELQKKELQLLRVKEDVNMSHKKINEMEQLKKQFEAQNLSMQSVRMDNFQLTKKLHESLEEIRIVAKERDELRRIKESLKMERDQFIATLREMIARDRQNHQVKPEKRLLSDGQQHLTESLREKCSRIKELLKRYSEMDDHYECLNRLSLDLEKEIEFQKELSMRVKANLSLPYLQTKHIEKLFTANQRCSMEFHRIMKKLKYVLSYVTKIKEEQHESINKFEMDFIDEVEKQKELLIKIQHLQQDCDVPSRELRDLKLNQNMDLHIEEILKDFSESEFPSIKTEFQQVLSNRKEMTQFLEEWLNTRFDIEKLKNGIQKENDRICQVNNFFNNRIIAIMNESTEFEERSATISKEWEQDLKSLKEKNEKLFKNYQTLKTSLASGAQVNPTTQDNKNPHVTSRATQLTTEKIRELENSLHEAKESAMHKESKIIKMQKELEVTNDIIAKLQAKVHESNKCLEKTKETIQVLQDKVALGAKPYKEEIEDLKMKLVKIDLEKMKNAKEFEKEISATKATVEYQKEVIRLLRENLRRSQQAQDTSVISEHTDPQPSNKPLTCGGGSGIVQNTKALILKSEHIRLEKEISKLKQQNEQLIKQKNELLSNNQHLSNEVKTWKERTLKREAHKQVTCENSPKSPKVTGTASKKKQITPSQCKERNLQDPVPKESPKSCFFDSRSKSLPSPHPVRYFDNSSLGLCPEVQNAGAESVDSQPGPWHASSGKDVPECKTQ

Structure (SMILES)	IC50 (HeLa)	IC50 [1]	Activity (Nucleic Acid)	inhibition (Sus scrofa [2])	inhibition [3]	inhibition (Sus scrofa [4])	inhibition [5]
FC(F)(F)c1ccc2[nH]c3ccccc3c2c1	14 µM	0.95 µM	inactive	inactive	inactive	inactive	inactive
FC(F)(F)c1ccc2c(c1)[nH]c1ccccc12	11 µM	0.26 µM	inactive	inactive	inactive	inactive	inactive
CC(C)(C)c1ccc2c(c1)[nH]c1ccccc12	40 µM	0.3 µM	inactive	inactive	inactive	inactive	inactive
